Measured values taken from ChEMBL document CHEMBL1154235, “Rational design and semisynthesis of betulinic acid analogues as potent topoisomerase inhibitors” (J Nat Prod, 2009).
Activity calls are given as the source filed them. The rule behind the calls is not given here.

Experiments:
[1] = target: DNA topoisomerase 2-alpha (Homo sapiens) (UniProt P11388); assay: Inhibition of topoisomerase 2 alpha catalytic activity assessed as decatenation of kinetoplast DNA at 100 uM after 15 mins by agarose gel electrophoresis
[2] = tested on: SW948; assay: Antiproliferative activity against human SW948 cells after 3 days by XTT assay; format: functional, cell-based; conditions: SW948, 72 h
In short: (§1)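 Cells plated at 4000/well and grown 1 day at 37 °C, then exposed to a range of drug concentrations for 3 more days. Read-out by XTT tetrazolium reduction on a plate reader. Each concentration run in triplicate. IC50 taken from a linear-quadratic fit. Assays repeated two or three times and reported as mean ± SE. HCT-116 kept in modified McCoy's 5a and SW948 in Leibovitz's L-15, each with 10% heat-inactivated FBS and 2 mM L-glutamine.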

[3] = tested on: HCT-116; assay: Antiproliferative activity against human HCT116 cells after 3 days by XTT assay; format: functional, cell-based; conditions: HCT-116, 72 h; in short: as §1
[4] = tested on: MDA-MB-231; assay: Antiproliferative activity against human MDA-MB-231 cells after 3 days by MTT assay; format: functional, cell-based; conditions: MDA-MB-231, 72 h
In short: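 MDA-MB-231 cells kept in RPMI 1640 with 10% heat-inactivated FBS and 25 mM HEPES at 37 °C in 5% CO2. Plated at about 15 000/well and preincubated 1 day, then exposed to compound for 3 days at 37 °C, with doses in triplicate. MTT added for 4 h, formazan dissolved in detergent overnight at room temperature in the dark, OD read at 580 nm against a cell-free blank. Cell numbers from a calibration curve; IC50 from dose-response curves.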

[5] = tested on: CCRF-CEM; assay: Cytotoxicity against human CCRF-CEM cells assessed as cell growth at 10 uM; format: functional; conditions: read-out: Activity
In short: (§2)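 Single-dose screen at 10 µM against the 60 human cell line panel, run by the NCI Developmental Therapeutics Program and scored as cell growth.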

[6] = tested on: K562; assay: Cytotoxicity against human K562 cells assessed as cell growth at 10 uM; format: functional; conditions: read-out: Activity; in short: as §2
[7] = tested on: MOLT-4; assay: Cytotoxicity against human MOLT4 cells assessed as cell growth at 10 uM; format: functional; conditions: read-out: Activity; in short: as §2
[8] = tested on: RPMI-8226; assay: Cytotoxicity against human RPMI8226 cells assessed as cell growth at 10 uM; format: functional; conditions: read-out: Activity; in short: as §2
[9] = tested on: EKVX; assay: Cytotoxicity against human EKVX cells assessed as cell growth at 10 uM; format: functional; conditions: read-out: Activity; in short: as §2
[10] = tested on: HOP-62; assay: Cytotoxicity against human HOP62 cells assessed as cell growth at 10 uM; format: functional; conditions: read-out: Activity; in short: as §2
[11] = tested on: NCI-H226; assay: Cytotoxicity against human NCI-H226 cells assessed as cell growth at 10 uM; format: functional; conditions: read-out: Activity; in short: as §2
[12] = tested on: NCI-H23; assay: Cytotoxicity against human NCI-H23 cells assessed as cell growth at 10 uM; format: functional; conditions: read-out: Activity; in short: as §2
[13] = tested on: NCI-H322M; assay: Cytotoxicity against human NCI-H322M cells assessed as cell growth at 10 uM; format: functional; conditions: read-out: Activity; in short: as §2
[14] = tested on: NCI-H522; assay: Cytotoxicity against human NCI-H522 cells assessed as cell growth at 10 uM; format: functional; conditions: read-out: Activity; in short: as §2
[15] = tested on: HCT-116; assay: Cytotoxicity against human HCT116 cells assessed as cell growth at 10 uM; format: functional; conditions: read-out: Activity; in short: as §2
[16] = tested on: HT-29; assay: Cytotoxicity against human HT-29 cells assessed as cell growth at 10 uM; format: functional; conditions: read-out: Activity; in short: as §2
[17] = tested on: SF-295; assay: Cytotoxicity against human SF295 cells assessed as cell growth at 10 uM; format: functional; conditions: read-out: Activity; in short: as §2
[18] = tested on: SF-539; assay: Cytotoxicity against human SF539 cells assessed as cell growth at 10 uM; format: functional; conditions: read-out: Activity; in short: as §2
[19] = tested on: SNB-19; assay: Cytotoxicity against human SNB19 cells assessed as cell growth at 10 uM; format: functional; conditions: read-out: Activity; in short: as §2
[20] = tested on: SNB-75; assay: Cytotoxicity against human SNB75 cells assessed as cell growth at 10 uM; format: functional; conditions: read-out: Activity
[21] = tested on: U-251; assay: Cytotoxicity against human U251 cells assessed as cell growth at 10 uM; format: functional; conditions: read-out: Activity
[22] = tested on: LOX IMVI; assay: Cytotoxicity against human LOXIMVI cells assessed as cell growth at 10 uM; format: functional; conditions: read-out: Activity; in short: as §2
[23] = tested on: SK-MEL-28; assay: Cytotoxicity against human SK-MEL-28 cells assessed as cell growth at 10 uM; format: functional; conditions: read-out: Activity; in short: as §2
[24] = tested on: SK-MEL-5; assay: Cytotoxicity against human SK-MEL-5 cells assessed as cell growth at 10 uM; format: functional; conditions: read-out: Activity; in short: as §2
[25] = tested on: UACC-62; assay: Cytotoxicity against human UACC62 cells assessed as cell growth at 10 uM; format: functional; conditions: read-out: Activity
[26] = tested on: OVCAR-3; assay: Cytotoxicity against human OVCAR-3 cells assessed as cell growth at 10 uM; format: functional; conditions: read-out: Activity; in short: as §2
[27] = tested on: OVCAR-4; assay: Cytotoxicity against human OVCAR4 cells assessed as cell growth at 10 uM; format: functional; conditions: read-out: Activity; in short: as §2
[28] = tested on: OVCAR-5; assay: Cytotoxicity against human OVCAR5 cells assessed as cell growth at 10 uM; format: functional; conditions: read-out: Activity; in short: as §2
[29] = tested on: OVCAR-8; assay: Cytotoxicity against human OVCAR8 cells assessed as cell growth at 10 uM; format: functional; conditions: read-out: Activity; in short: as §2
[30] = tested on: SK-OV-3; assay: Cytotoxicity against human SKOV3 cells assessed as cell growth at 10 uM; format: functional; conditions: read-out: Activity; in short: as §2
[31] = tested on: 786-0; assay: Cytotoxicity against human 786-0 cells assessed as cell growth at 10 uM; format: functional; conditions: read-out: Activity; in short: as §2
[32] = tested on: A498; assay: Cytotoxicity against human A498 cells assessed as cell growth at 10 uM; format: functional; conditions: read-out: Activity; in short: as §2
[33] = tested on: ACHN; assay: Cytotoxicity against human ACHN cells assessed as cell growth at 10 uM; format: functional; conditions: read-out: Activity; in short: as §2
[34] = tested on: RXF 393; assay: Cytotoxicity against human […] cells assessed as cell growth at 10 uM; format: functional; conditions: read-out: Activity; in short: as §2
[35] = tested on: SN12C; assay: Cytotoxicity against human SN12C cells assessed as cell growth at 10 uM; format: functional; conditions: read-out: Activity; in short: as §2
[36] = tested on: TK-10; assay: Cytotoxicity against human TK10 cells assessed as cell growth at 10 uM; format: functional; conditions: read-out: Activity
[37] = tested on: UO-31; assay: Cytotoxicity against human UO31 cells assessed as cell growth at 10 uM; format: functional; conditions: read-out: Activity
[38] = tested on: DU-145; assay: Cytotoxicity against human DU145 cells assessed as cell growth at 10 uM; format: functional; conditions: read-out: Activity; in short: as §2
[39] = tested on: MCF7; assay: Cytotoxicity against human MCF7 cells assessed as cell growth at 10 uM; format: functional; conditions: read-out: Activity; in short: as §2
[40] = tested on: MDA-MB-231; assay: Cytotoxicity against human MDA-MB-231 cells assessed as cell growth at 10 uM; format: functional; conditions: read-out: Activity; in short: as §2
[41] = Cytotoxicity against human Hs 578T cells assessed as cell growth at 10 uM; format: functional; conditions: read-out: Activity; in short: as §2
[42] = tested on: BT-549; assay: Cytotoxicity against human BT549 cells assessed as cell growth at 10 uM; format: functional; conditions: read-out: Activity; in short: as §2
[43] = tested on: MDA-MB-468; assay: Cytotoxicity against human MDA-MB-468 cells assessed as cell growth at 10 uM; format: functional; conditions: read-out: Activity; in short: as §2

Sequence of DNA topoisomerase 2-alpha (Homo sapiens) (P11388 whole entry): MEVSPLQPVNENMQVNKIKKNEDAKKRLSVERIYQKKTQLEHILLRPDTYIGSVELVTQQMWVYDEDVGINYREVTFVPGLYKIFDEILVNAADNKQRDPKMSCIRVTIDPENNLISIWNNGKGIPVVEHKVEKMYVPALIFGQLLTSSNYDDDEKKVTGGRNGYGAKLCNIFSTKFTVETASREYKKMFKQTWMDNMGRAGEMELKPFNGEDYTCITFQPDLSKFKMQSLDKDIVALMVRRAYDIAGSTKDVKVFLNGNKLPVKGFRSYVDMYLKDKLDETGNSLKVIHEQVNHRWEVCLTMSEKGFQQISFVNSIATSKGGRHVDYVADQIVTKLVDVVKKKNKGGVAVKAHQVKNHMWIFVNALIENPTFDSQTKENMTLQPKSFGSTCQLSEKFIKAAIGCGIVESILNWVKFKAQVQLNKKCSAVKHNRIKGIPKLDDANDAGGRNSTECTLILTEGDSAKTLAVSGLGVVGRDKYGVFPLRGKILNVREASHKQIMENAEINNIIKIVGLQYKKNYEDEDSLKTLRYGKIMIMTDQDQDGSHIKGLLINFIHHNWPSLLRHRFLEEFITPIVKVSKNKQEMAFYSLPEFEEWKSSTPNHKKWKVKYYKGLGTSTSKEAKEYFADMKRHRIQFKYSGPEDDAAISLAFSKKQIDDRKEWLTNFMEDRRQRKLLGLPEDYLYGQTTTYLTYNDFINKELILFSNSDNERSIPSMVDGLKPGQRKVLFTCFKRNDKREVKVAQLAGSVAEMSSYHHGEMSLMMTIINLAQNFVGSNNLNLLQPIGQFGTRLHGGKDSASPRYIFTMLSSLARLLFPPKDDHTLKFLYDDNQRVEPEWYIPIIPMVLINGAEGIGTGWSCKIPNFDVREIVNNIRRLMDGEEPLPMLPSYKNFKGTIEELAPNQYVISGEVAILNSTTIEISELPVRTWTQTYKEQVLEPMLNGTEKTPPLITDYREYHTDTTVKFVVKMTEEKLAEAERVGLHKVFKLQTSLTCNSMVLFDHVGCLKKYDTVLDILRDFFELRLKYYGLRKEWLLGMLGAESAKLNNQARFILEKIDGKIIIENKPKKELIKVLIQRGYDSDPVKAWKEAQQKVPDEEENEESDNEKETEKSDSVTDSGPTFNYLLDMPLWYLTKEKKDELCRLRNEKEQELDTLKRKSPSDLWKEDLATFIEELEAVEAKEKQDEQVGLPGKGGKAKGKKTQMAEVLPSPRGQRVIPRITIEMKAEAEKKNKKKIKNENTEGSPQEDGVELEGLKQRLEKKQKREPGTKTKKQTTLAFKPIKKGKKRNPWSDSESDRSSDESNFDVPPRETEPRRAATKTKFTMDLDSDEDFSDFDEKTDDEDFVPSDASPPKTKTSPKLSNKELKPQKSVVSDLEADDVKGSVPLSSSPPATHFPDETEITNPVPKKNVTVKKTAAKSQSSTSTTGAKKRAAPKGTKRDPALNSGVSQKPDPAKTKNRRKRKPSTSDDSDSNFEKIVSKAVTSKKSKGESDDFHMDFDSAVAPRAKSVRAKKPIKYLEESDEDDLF

C=C(C)[C@@H]1CC[C@]2(C(O)=S)CC[C@]3(C)[C@H](CC[C@@H]4[C@@]5(C)CC[C@H](O)C(C)(C)[C@@H]5CC[C@]43C)[C@@H]12
inhibition [1]: Active
IC50 [2]: > 25 µM
IC50 [3]: > 25 µM
IC50 [4]: > 25 µM
growth at 10 µM [5]: 99.1%
growth at 10 µM [6]: 127%
growth at 10 µM [7]: 131%
growth at 10 µM [8]: 113%
growth at 10 µM [9]: 103%
growth at 10 µM [10]: 80%
growth at 10 µM [11]: 108%
growth at 10 µM [12]: 93.4%
growth at 10 µM [13]: 109%
growth at 10 µM [14]: 71.9%
growth at 10 µM [15]: 85.2%
growth at 10 µM [16]: 112%
growth at 10 µM [17]: 98.4%
growth at 10 µM [18]: 111%
growth at 10 µM [19]: 113%
growth at 10 µM [20]: 108%
growth at 10 µM [21]: 105%
growth at 10 µM [22]: 101%
growth at 10 µM [23]: 141%
growth at 10 µM [24]: 99.7%
growth at 10 µM [25]: 96.8%
growth at 10 µM [26]: 94.9%
growth at 10 µM [27]: 112%
growth at 10 µM [28]: 119%
growth at 10 µM [29]: 101%
growth at 10 µM [30]: 113%
growth at 10 µM [31]: 93.8%
growth at 10 µM [32]: 129%
growth at 10 µM [33]: 96.3%
growth at 10 µM [34]: 112%
growth at 10 µM [35]: 102%
growth at 10 µM [36]: 94.2%
growth at 10 µM [37]: 89.5%
growth at 10 µM [38]: 130%
growth at 10 µM [39]: 100%
growth at 10 µM [40]: 114%
growth at 10 µM [41]: 105%
growth at 10 µM [42]: 94.8%
growth at 10 µM [43]: 105%
